Assay results reported in ChEMBL document CHEMBL3632607, “Identification and SAR of Glycine Benzamides as Potent Agonists for the GPR139 Receptor” (ACS Med Chem Lett, 2015).
pEC50: −log10 of the molar value. Active and inactive are the calls of the source. The calls are words filed in the database; no cut-off is given here.

How the values were obtained:
[1] = biological target: T1, Probable G-protein coupled receptor 139 (Homo sapiens, UniProt Q6DWJ6); experiment: Agonist activity at human GPR139 receptor expressed in HEK293 cells assessed as calcium mobilization by FLIPR assay; format: functional, cell-based
T1 sequence (Q6DWJ6 whole entry): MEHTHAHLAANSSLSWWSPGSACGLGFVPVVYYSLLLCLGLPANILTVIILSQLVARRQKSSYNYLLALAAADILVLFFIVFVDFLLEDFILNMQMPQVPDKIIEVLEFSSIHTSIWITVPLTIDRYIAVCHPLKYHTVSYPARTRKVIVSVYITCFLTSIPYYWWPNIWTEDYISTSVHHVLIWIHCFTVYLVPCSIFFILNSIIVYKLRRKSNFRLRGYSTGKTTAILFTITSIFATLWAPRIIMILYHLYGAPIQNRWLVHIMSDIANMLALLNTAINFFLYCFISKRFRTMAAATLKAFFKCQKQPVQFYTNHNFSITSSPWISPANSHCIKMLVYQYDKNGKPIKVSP

[2] = Extraction ratio in rat liver microsomes at 1 uM after 1 hr by LC-MS/MS analysis; format: ADME; conditions: read-out: ERH
Summary of the method: (§1)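 Extraction ratio is in vitro microsomal clearance divided by Q, the species-specific hepatic blood flow (human or rat).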

[3] = Fraction unbound in rat plasma at 0.1 to 10 uM after 6 hrs by LC-MS/MS analysis; format: ADME, cell-free
[4] = Aqueous solubility of the compound in 30 mM phosphate buffer at pH 2 after 3 days; format: physicochemical
[5] = Fraction unbound in rat brain at 0.1 to 10 uM after 6 hrs by LC-MS/MS analysis; format: ADME, tissue-based
[6] = biological target: T2, Protein Gpr142 (Rattus norvegicus) (UniProt F1LWD8); experiment: Agonist activity at rat GPR142 receptor
T2 sequence (whole entry): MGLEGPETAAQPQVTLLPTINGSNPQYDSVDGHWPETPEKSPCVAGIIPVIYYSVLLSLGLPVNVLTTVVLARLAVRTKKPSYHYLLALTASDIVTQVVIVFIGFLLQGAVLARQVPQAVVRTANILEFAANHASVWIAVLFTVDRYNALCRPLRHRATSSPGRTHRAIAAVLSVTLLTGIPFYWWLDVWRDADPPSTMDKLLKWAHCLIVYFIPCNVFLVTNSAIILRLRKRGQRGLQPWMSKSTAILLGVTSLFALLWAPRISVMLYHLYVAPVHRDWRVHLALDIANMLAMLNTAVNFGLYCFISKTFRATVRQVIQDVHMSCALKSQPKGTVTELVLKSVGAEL

[7] = Oral bioavailability in Sprague-Dawley rat at 5 mg/kg; format: ADME, organism-based; conditions: in vivo
[8] = biological target: T3, Probable G-protein coupled receptor 139 (Homo sapiens) (UniProt Q6DWJ6); experiment: Total binding affinity to human GPR139 receptor expressed in CHO-TRex cells at 10 nM after 60 mins by scintillation counting; format: cell-based
T3 sequence (whole entry): T1 sequence (Q6DWJ6 whole entry)
Summary of the method: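 Whole CHO-TRex cells stably expressing human GPR139 were incubated with 10 nM of the tritiated ligand to measure total binding. Nonspecific binding was defined by blocking with 10 μM of an unlabelled reference GPR139 agonist. Specific binding was taken as total minus nonspecific.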

[9] = Fraction unbound in human plasma at 0.1 to 10 uM after 6 hrs by LC-MS/MS analysis; format: ADME, cell-free
[10] = biological target: Cytochrome P450 3A4 (Homo sapiens, UniProt P08684); experiment: Inhibition of CYP3A4 in human liver microsomes using midazolam as substrate up to 10 uM by LC-MS/MS analysis; format: ADME
Chain of Cytochrome P450 3A4 (P08684 whole entry): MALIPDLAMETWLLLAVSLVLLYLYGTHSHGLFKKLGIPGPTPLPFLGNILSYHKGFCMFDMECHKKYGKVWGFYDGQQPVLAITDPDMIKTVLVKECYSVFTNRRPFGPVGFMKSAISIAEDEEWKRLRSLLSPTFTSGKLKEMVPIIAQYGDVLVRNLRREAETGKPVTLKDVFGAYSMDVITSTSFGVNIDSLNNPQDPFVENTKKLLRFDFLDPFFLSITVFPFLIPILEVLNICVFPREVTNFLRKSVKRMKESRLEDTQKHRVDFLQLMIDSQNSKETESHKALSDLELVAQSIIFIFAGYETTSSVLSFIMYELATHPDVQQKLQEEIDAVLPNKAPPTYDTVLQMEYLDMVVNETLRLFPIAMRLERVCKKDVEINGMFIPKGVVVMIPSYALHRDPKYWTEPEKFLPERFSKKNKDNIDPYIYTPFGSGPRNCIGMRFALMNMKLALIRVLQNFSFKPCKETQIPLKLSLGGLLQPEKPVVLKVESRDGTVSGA

[11] = Extraction ratio in human liver microsomes at 1 uM after 1 hr by LC-MS/MS analysis; format: ADME; conditions: read-out: ERH; summary of the method: as §1
[12] = biological target: T4, Cytochrome P450 1A2 (Homo sapiens, UniProt P05177); experiment: Inhibition of CYP1A2 in human liver microsomes using phenacetin as substrate up to 10 uM by LC-MS/MS analysis; format: ADME
T4 sequence (P05177 whole entry): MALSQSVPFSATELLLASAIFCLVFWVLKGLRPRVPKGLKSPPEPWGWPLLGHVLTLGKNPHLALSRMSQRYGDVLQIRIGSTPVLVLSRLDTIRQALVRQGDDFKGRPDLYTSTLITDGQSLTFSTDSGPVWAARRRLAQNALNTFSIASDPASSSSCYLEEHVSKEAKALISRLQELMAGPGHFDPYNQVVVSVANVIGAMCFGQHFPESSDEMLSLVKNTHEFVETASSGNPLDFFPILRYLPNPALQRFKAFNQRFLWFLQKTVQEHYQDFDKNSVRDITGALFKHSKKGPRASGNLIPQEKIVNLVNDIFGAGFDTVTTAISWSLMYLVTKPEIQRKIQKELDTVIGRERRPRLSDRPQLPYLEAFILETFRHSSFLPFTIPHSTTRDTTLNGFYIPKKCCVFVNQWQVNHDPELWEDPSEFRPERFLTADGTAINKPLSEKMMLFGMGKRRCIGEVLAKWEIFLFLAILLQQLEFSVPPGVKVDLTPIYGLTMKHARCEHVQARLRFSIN

[13] = Volume of distribution at steady state in Sprague-Dawley rat at 1 mg/kg, iv and 5 mg/kg, po; format: ADME, organism-based; conditions: in vivo, read-out: Vdss
[14] = biological target: T5, Cytochrome P450 2C8 (Homo sapiens, UniProt P10632); experiment: Inhibition of CYP2C8 in human liver microsomes using paclitaxel as substrate up to 10 uM by LC-MS/MS analysis; format: ADME
T5 sequence (P10632 whole entry): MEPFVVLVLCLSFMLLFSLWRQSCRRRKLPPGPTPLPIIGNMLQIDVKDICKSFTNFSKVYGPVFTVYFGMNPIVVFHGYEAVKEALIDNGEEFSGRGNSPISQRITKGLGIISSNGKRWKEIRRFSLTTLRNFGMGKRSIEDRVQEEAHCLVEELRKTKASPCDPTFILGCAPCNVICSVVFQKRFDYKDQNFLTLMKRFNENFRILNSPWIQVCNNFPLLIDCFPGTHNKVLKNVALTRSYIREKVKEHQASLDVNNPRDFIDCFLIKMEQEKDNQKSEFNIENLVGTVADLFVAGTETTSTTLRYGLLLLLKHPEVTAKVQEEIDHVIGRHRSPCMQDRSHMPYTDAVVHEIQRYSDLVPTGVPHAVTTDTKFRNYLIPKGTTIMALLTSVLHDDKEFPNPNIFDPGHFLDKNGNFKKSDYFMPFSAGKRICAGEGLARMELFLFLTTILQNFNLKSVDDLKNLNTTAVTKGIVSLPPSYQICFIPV

[15] = biological target: Cytochrome P450 2C9 (Homo sapiens, UniProt P11712); experiment: Inhibition of CYP2C9 in human liver microsomes using diclofenac as substrate up to 10 uM by LC-MS/MS analysis; format: ADME
Chain of Cytochrome P450 2C9 (P11712 whole entry): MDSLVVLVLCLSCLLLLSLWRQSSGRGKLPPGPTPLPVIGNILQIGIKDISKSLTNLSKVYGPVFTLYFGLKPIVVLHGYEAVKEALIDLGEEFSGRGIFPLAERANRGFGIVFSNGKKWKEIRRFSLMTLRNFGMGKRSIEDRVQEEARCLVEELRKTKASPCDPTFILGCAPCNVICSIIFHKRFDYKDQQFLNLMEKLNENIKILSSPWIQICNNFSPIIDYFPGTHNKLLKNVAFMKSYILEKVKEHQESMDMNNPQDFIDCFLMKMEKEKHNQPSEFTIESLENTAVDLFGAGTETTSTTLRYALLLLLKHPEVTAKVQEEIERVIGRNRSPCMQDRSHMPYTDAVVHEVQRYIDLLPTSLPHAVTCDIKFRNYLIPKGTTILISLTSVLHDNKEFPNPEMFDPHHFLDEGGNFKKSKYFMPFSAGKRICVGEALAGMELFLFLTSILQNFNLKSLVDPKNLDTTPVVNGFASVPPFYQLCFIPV

[16] = Aqueous solubility of the compound in 30 mM phosphate buffer at pH 7 after 3 days; format: physicochemical
[17] = Clearance in Sprague-Dawley rat at 1 mg/kg, iv; format: ADME, organism-based; conditions: in vivo
[18] = Efflux ratio of apparent permeability from basolateral to apical side to apical to basolateral side in MDCK cells; format: ADME, cell-based, Canis lupus familiaris; conditions: dog
Summary of the method: (§2)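 Permeability was measured in MDR1-transfected Madin Darby canine kidney (MDR1-MDCK) cells. Papp is given in units of 1 × 10–6 cm/s. The efflux ratio is Papp basal-to-apical divided by Papp apical-to-basal.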

[19] = Ratio of drug level in brain to plasma in Sprague-Dawley rat at 1 mg/kg, iv and 5 mg/kg, po; format: ADME, organism-based; conditions: read-out: BPR
[20] = AUC in Sprague-Dawley rat at 1 mg/kg, iv and 5 mg/kg, po; format: ADME, organism-based; conditions: in vivo
[21] = biological target: Cytochrome P450 2C19 (Homo sapiens, UniProt P33261); experiment: Inhibition of CYP2C19 in human liver microsomes using S-mephenytoin as substrate up to 10 uM by LC-MS/MS analysis; format: ADME
Chain of Cytochrome P450 2C19 (P33261 whole entry): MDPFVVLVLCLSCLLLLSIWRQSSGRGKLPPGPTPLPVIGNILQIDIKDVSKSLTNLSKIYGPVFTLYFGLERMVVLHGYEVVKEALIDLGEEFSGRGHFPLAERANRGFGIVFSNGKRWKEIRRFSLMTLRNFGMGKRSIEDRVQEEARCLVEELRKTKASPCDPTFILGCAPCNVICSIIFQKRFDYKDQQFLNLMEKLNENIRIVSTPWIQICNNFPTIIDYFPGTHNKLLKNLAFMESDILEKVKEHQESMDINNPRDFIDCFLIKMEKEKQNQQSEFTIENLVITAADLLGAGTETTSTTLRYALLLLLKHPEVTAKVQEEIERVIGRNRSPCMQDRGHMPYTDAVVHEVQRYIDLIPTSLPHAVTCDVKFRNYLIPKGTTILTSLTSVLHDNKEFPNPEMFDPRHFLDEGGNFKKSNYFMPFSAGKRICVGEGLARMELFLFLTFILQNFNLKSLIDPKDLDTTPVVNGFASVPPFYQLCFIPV

[22] = biological target: Cytochrome P450 2D6 (Homo sapiens, UniProt P10635); experiment: Inhibition of CYP2D6 in human liver microsomes using dextromethorphan as substrate up to 10 uM by LC-MS/MS analysis; format: ADME
Chain of Cytochrome P450 2D6 (P10635 whole entry): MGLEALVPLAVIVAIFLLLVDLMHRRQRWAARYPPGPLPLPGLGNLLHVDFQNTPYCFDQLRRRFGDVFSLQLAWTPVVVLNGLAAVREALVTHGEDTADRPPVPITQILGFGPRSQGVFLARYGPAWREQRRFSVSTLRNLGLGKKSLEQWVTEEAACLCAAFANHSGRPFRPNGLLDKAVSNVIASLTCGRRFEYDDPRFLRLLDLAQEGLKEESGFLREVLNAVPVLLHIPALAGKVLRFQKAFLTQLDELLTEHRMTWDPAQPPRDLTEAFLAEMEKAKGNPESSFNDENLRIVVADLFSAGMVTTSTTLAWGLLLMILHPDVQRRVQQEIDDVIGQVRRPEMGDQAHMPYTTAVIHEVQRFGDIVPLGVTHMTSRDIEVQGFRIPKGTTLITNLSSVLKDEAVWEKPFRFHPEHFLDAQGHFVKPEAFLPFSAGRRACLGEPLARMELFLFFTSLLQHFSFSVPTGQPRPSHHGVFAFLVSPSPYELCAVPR

[23] = Half life in Sprague-Dawley rat at 1 mg/kg, iv; format: ADME, organism-based; conditions: in vivo
[24] = Apparent permeability of the compound in MDCK cells; format: ADME, cell-based, Canis lupus familiaris; conditions: dog; summary of the method: as §2
[25] = Cmax in Sprague-Dawley rat at 5 mg/kg, po; format: ADME, organism-based; parameters: dose 5 mg/kg, route oral; conditions: in vivo

COc1cccc(C(=O)N[C@@H](Cc2ccccc2)C(=O)N[C@@H](C)c2ccccc2)c1
pEC50 [1]: 5.00

C[C@H](NC(=O)CNC(=O)c1ccccc1)c1ccccc1
pEC50 [1]: 6.79

C[C@H](NC(=O)CNC(=O)c1cc(F)cc(Cl)c1)c1ccccc1
pEC50 [1]: 7.62

COc1cc(OC)cc(C(=O)NNC(=O)Nc2cccc3ccccc23)c1
pEC50 [1]: 7.37

C[C@H](NC(=O)CNCc1cccc(Cl)c1)c1ccccc1
pEC50 [1]: < 5.00

C[C@H](NC(=O)CNC(=O)c1ccc(Cl)c(Cl)c1)c1ccccc1
pEC50 [1]: 6.71

C[C@H](NC(=O)CNC(=O)c1cccc(OC(F)(F)F)c1)c1ccccc1
pEC50 [1]: 7.34

C[C@H](NC(=O)CNC(=O)c1cccc(C(F)(F)F)c1)c1ccccc1
pEC50 [1]: 7.28

C[C@H](NC(=O)CNC(=O)c1cccc(C#N)c1)c1ccccc1
pEC50 [1]: 7.23

C[C@H](NC(=O)CNC(=O)c1cccc(Cl)c1)c1ccccc1
hepatic extraction ratio at 1 h, 1 µM [2]: 0.4
fraction unbound at 6 h, up to 10 µM [3]: 0.25
solubility at 72 h [4]: > 35 µM
fraction unbound at 6 h, up to 10 µM [5]: 0.09
Activity [6]: inactive
bioavailability [7]: 49%
Activity [8]: Active
fraction unbound at 6 h, up to 10 µM [9]: 0.1
inhibition (INH) [10]: Not Active
hepatic extraction ratio at 1 h, 1 µM [11]: 0.3
inhibition (INH) [12]: Not Active
Vd [13]: 2.1 L/kg
inhibition (INH) [14]: Not Active
inhibition (INH) [15]: Not Active
solubility at 72 h [16]: > 35 µM
clearance [17]: 53 mL/min/kg
efflux ratio [18]: 1.7
Kp [19]: 1.2
AUC [20]: 683 ng·h/mL
inhibition (INH) [21]: Not Active
inhibition (INH) [22]: Not Active
half-life [23]: 2.5 h
Papp [24]: 32 ×10⁻⁶ cm/s
Cmax [25]: 317 ng/mL

C[C@@H](NC(=O)CNC(=O)c1cccc(Cl)c1)c1ccccc1
pEC50 [1]: 5.68

CC(NC(=O)CSC(=O)c1ccccc1)c1ccccc1 (stereo not given)
pEC50 [1]: 6.17

C[C@H](NC(=O)CNC(=O)c1ccccc1Cl)c1ccccc1
pEC50 [1]: 6.82

C[C@H](NC(=O)CNC(=O)c1cccc(F)c1)c1ccccc1
pEC50 [1]: 7.27

C[C@H](NC(=O)CNC(=O)c1cccc(Cl)c1Cl)c1ccccc1
pEC50 [1]: 7.28

COc1cccc(C(=O)N[C@@H](C)C(=O)N[C@@H](C)c2ccccc2)c1
pEC50 [1]: 7.18

C[C@H](NC(=O)CNC(=O)c1cc(Cl)ccc1Cl)c1ccccc1
pEC50 [1]: 7.40

C[C@H](NC(=O)CNC(=O)c1ccc(Cl)cc1)c1ccccc1
pEC50 [1]: 6.93

COc1cc(OC)cc(C(=O)NCC(=O)N[C@@H](C)c2ccccc2)c1
pEC50 [1]: 7.49

C[C@H](NC(=O)CNC(=O)c1cc(Cl)cc(Br)c1)c1ccccc1
pEC50 [1]: 7.11

COc1cccc(C(=O)N[C@@H](CO)C(=O)N[C@@H](C)c2ccccc2)c1
pEC50 [1]: 6.55

COc1cccc(C(=O)NCC(=O)N[C@@H](C)c2ccccc2)c1
hepatic extraction ratio at 1 h, 1 µM [2]: 0.8
fraction unbound at 6 h, up to 10 µM [3]: 0.36
solubility at 72 h [4]: > 35 µM
fraction unbound at 6 h, up to 10 µM [5]: 0.16
fraction unbound at 6 h, up to 10 µM [9]: 0.14
inhibition (INH) [10]: Not Active
hepatic extraction ratio at 1 h, 1 µM [11]: 0.3
inhibition (INH) [12]: Not Active
inhibition (INH) [14]: Not Active
inhibition (INH) [15]: Not Active
pEC50 [1]: 7.48
solubility at 72 h [16]: > 35 µM
efflux ratio [18]: 5.5
inhibition (INH) [21]: Not Active
inhibition (INH) [22]: Not Active
Papp [24]: 16 ×10⁻⁶ cm/s

C[C@H](NC(=O)CNC(=O)c1cc(Cl)cc(Cl)c1)c1ccccc1
pEC50 [1]: 7.34

Cc1cccc(C(=O)NCC(=O)N[C@@H](C)c2ccccc2)c1
pEC50 [1]: 7.62

COc1cccc(C(=O)NCC(=O)N[C@H](C)c2ccccc2)c1
pEC50 [1]: 5.77

COc1cccc(C(=O)N[C@H](C)C(=O)N[C@@H](C)c2ccccc2)c1
pEC50 [1]: 6.36

C[C@H](NCCNC(=O)c1cccc(Cl)c1)c1ccccc1
pEC50 [1]: < 5.00
